Reference: ChEMBL document CHEMBL1125745, “Unsaturated and carbocyclic nucleoside analogues: synthesis, antitumor, and antiviral activity” (J Med Chem, 1991)

Legend:
[1] = test system: L1210; test: Inhibitory activity against murine leukemia L1210 cells; assay type: functional, cell-based; details: Mus musculus
[2] = Cytotoxicity was evaluated against CO9 solid tumor of mouse at 500 ug/disk.; assay type: functional
In short: (§1)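 Disk zone assay: analogue dilutions on 6.5 mm paper disks were placed on dishes with a 0.8% agar bottom layer and a 0.44% soft-agar top layer of tumor cells (≤1 × 10^5/plate) in Fishers-CMRL-1066 with 12% horse serum. Plates were incubated 6-10 days and the inhibition zone was measured by microscope; 200 zone units = 6 mm.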

[3] = test system: L1210; test: Cytotoxicity was evaluated against L1210 leukemia cell line at 500 ug/disk.; assay type: functional, Mus musculus; in short: as §1
[4] = Cytotoxicity was evaluated against low malignancy line at 500 ug/disk.; assay type: functional; in short: as §1
[5] = organism: Homo sapiens; test: Cytotoxicity was evaluated against PO1 human solid tumor at 500 ug/disk.; assay type: functional; in short: as §1
[6] = organism: Mus musculus; test: Concentration that reduces Friend murine leukemia virus titer by 50%; assay type: functional, organism-based
In short: (§2)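 SC-1 cells (1 × 10^4/well) were pretreated with polybrene, infected 2 h at 37 °C with F-MuLV or R-MuLV in EMEM-5 with 8 µg/mL polybrene, washed, and refed with analogue for 72 h. They were then UV-irradiated and overlaid with XC cells (2 × 10^5) for 48 h, fixed and stained with crystal violet. Multinucleated cells were counted and EC50 was taken by linear regression versus untreated cultures.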

[7] = organism: Mus musculus; test: Cytotoxicity was evaluated; assay type: functional
In short: (§3)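 SC-1 cells (1 × 10^4 cells/mL) were seeded, incubated overnight at 37 °C, refed with EMEM-10 and given diluted analogue in triplicate for 72 h at 37 °C. Cells were trypsinized and counted in a Coulter counter. The mean of three wells gave percent of control count, and IC50 was calculated by linear regression.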

[8] = organism: Mus musculus; test: Concentration that reduces Rauscher murine leukemia virus titer by 50%; assay type: functional, organism-based; in short: as §2
[9] = Selectivity index is the ratio of IC50 to EC50 of F-MuLV.; assay type: functional
[10] = Selectivity index which is the ratio of IC50 to EC50 of R-MuLV.; assay type: functional
[11] = test system: MC-38; test: Cytotoxicity was evaluated against C38 solid tumor of mouse at 500 ug/disk.; assay type: functional; parameters: unit not given beside the values; in short: as §1
[12] = organism: Mus musculus; test: Cytotoxicity was evaluated and represented as IC50.; assay type: functional; in short: as §3
[13] = test system: PO3; test: Cytotoxicity was evaluated against PO3 cell line at 1000 ug/disk.
[14] = test system: L1210; test: Cytotoxicity was evaluated against L1210 leukemia cell line at 1000 ug/disk.; assay type: functional, Mus musculus; in short: as §1
[15] = test system: PO3; test: Cytotoxicity was evaluated against PO3 cell line at 1000 ug/disk.; assay type: functional, Mus musculus; in short: as §1
[16] = organism: Homo sapiens; test: Cytotoxicity was evaluated against H125 human solid tumor at 500 ug/disk.; assay type: functional; in short: as §1
[17] = organism: Homo sapiens; test: Cytotoxicity was evaluated against C116 human solid tumor at 500 ug/disk.; assay type: functional; in short: as §1
[18] = Inhibition of incorporation of labeled precursor into macromolecules of noninfected SC-1 cells with the compound at a concentration 300 uM determined against leucine.; assay type: functional
In short: (§4)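 SC-1 cells seeded in 24-well trays at 1 × 10^4 cells/mL, incubated overnight at 37 °C, then exposed to analogue for 72 h at 37 °C. Labeled thymidine (2.5 µCi), [3H-5,6]uridine or [3H-4,5]leucine was added. After 4 h, cells were washed with cold PBS, lysed in 1% SDS/0.01 M EDTA/0.01 M Tris pH 7.7, and lysates were dried on GF/B filters. Result given as % of untreated incorporation.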

[19] = Inhibition of incorporation of labeled precursor into macromolecules of noninfected SC-1 cells with the compound at a concentration 300 uM determined against thymidine; assay type: functional; in short: as §4
[20] = Inhibition of incorporation of labeled precursor into macromolecules of noninfected SC-1 cells with the compound at a concentration 300 uM determined against uridine.; assay type: functional; in short: as §4
[21] = Inhibition of incorporation of labeled precursor into macromolecules of noninfected SC-1 cells with the compound at a concentration 100 uM determined against leucine.; assay type: functional
In short: (§5)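 Noninfected SC-1 cells were incubated with analogue as in the cytotoxicity setup, and [3H]thymidine, [3H]uridine or [3H]leucine was added. After 4 h, wells were washed with ice-cold PBS and cells were lysed in 1% SDS, 0.01 M EDTA, 0.01 M Tris pH 7.7. Lysates were dried on glass-fiber filters, and label is expressed as percent of incorporation in untreated cells.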

[22] = Inhibition of incorporation of labeled precursor into macromolecules of noninfected SC-1 cells with the compound at a concentration 100 uM determined against thymidine; assay type: functional; in short: as §5
[23] = Inhibition of incorporation of labeled precursor into macromolecules of noninfected SC-1 cells with the compound at a concentration 100 uM determined against uridine.; assay type: functional; in short: as §5
[24] = organism: Homo sapiens; test: Cytotoxicity was evaluated against C116 human solid tumor at 1000 ug/disk.; assay type: functional; in short: as §1
[25] = test system: MC-38; test: Cytotoxicity was evaluated against C38 solid tumor of mouse at 1000 ug/disk.; assay type: functional; in short: as §1
[26] = Cytotoxicity was evaluated against low malignancy line at 1000 ug/disk.; assay type: functional; in short: as §1

Cc1cn(C=C=CCO)c(=O)[nH]c1=O
IC50 [1]: 100 µM

Nc1nc(O)c2ncn(C3C=CCO3)c2n1 (stereo not drawn)
IC50 [1]: > 350 µM

Cc1cn(CC#CCO)c(=O)[nH]c1=O
IC50 [1]: > 500 µM

Cc1cn(C/C=C\CCl)c(=O)[nH]c1=O
Cytotoxicity [2]: 320 | Cytotoxicity [3]: 610 | Cytotoxicity [4]: 400 | IC50 [1]: 46 µM | Cytotoxicity [5]: 550

Cc1cn([C@H]2C[C@H](N=[N+]=[N-])[C@@H](CO)O2)c(=O)[nH]c1=O [ZIDOVUDINE]
EC50 [6]: 0.035 µM | IC50 [7]: 594 µM | EC50 [8]: 0.046 µM | SI [9]: 17000 | SI [10]: 12900

Cc1cn(CC#CCCl)c(=O)[nH]c1=O
Cytotoxicity [11]: 630 | Cytotoxicity [3]: 520 | Cytotoxicity [4]: 610 | IC50 [1]: 140 µM

N=c1ncn2c3c1ncn3CC=CC2
IC50 [1]: > 1000 µM

Nc1ncnc2c1ncn2CCCCCl
IC50 [1]: > 440 µM

NC1=NC(N)c2c(ncn2CC#CCO)N1 (stereo not drawn)
IC50 [1]: 200 µM

Nc1ccn([C@@H]2O[C@H](CO)[C@@H](O)[C@@H]2O)c(=O)n1 [CYTARABINE]
IC50 [1]: 0.08 µM

O=C(O)P(=O)(O)O [FOSCARNET]
EC50 [6]: 110 µM | IC50 [12]: 1000 µM | EC50 [8]: 42.8 µM | SI [9]: 9.1 | SI [10]: 23.4

Nc1ncnc2c1ncn2/C=C/CCO
EC50 [6]: 127 µM | IC50 [1]: 100 µM | IC50 [7]: 304 µM | EC50 [8]: 181 µM | SI [9]: 2.4 | SI [10]: 1.7

Nc1ncnc2c1ncn2[C@H]1CC[C@@H](CO)O1
EC50 [6]: 1 µM | IC50 [7]: 83.8 µM | EC50 [8]: 2.6 µM | SI [9]: 83.8 | SI [10]: 32.2

Nc1nc(O)c2ncn(C/C=C\CO)c2n1
IC50 [1]: 680 µM

NC(=O)c1ncn([C@@H]2O[C@H](CO)[C@@H](O)[C@H]2O)n1 [RIBAVIRIN]
EC50 [6]: 8.3 µM | IC50 [7]: 52 µM | EC50 [8]: 32.1 µM | SI [9]: 6.3 | SI [10]: 1.6

Nc1ccn(C/C=C/CCl)c(=O)n1
Cytotoxicity [3]: 520 | Cytotoxicity [4]: 370 | IC50 [1]: 50 µM | Cytotoxicity [13]: 550

Nc1nc(O)c2ncn(CC#CCO)c2n1
Cytotoxicity [14]: 220 | IC50 [1]: 210 µM | Cytotoxicity [15]: 210

NC1=NC(Cl)c2c(ncn2CC#CCCl)N1 (stereo not drawn)
IC50 [1]: 39 µM

Nc1ncnc2c1ncn2/C=C\CCO
EC50 [6]: 194 µM | IC50 [1]: 200 µM | IC50 [7]: > 300 µM | EC50 [8]: 160 µM | SI [9]: > 1.6 | SI [10]: > 1.9

Nc1ccn(C/C=C/CO)c(=O)n1
IC50 [1]: > 550 µM

Nc1ccn([C@H]2CC[C@@H](CO)O2)c(=O)n1 [ZALCITABINE]
EC50 [6]: 23 µM | IC50 [7]: > 100 µM | EC50 [8]: 13.8 µM | SI [9]: > 4.4 | SI [10]: > 7.3

Nc1ncnc2c1ncn2CC#CCCl
Cytotoxicity [11]: 950 | Cytotoxicity [16]: 900 | Cytotoxicity [3]: 930 | Cytotoxicity [4]: 950 | IC50 [1]: 90 µM | Cytotoxicity [13]: 520

Nc1ncnc2c1ncn2C=C=CCCl
Cytotoxicity [17]: 300 | Cytotoxicity [11]: 400 | Cytotoxicity [16]: 300 | Cytotoxicity [3]: 280 | Cytotoxicity [4]: 280 | IC50 [1]: 45 µM | Cytotoxicity [13]: 300

Nc1ccn(C/C=C\CO)c(=O)n1
IC50 [1]: > 1000 µM

NC1=NC(Cl)c2c(ncn2C/C=C/CCl)N1 (stereo not drawn)
Cytotoxicity [11]: 700 | Cytotoxicity [3]: 800 | Cytotoxicity [4]: 600 | IC50 [1]: 39 µM

Nc1nc(O)c2ncn(C=C=CCO)c2n1
IC50 [1]: > 350 µM

Nc1ncnc2c1ncn2C=C=CCO
EC50 [6]: 124 µM | Cytotoxicity [14]: 160 | Precursor inhibition [18]: 79% | Precursor inhibition [19]: 46% | Precursor inhibition [20]: 105% | IC50 [1]: 150 µM | Precursor inhibition [21]: 94% | Precursor inhibition [22]: 80% | Precursor inhibition [23]: 107% | IC50 [7]: 168 µM | EC50 [8]: 87.3 µM | SI [9]: 1.4 | SI [10]: 1.9 | Cytotoxicity [13]: 0

Cc1cn(C/C=C\CO)c(=O)[nH]c1=O
IC50 [1]: > 1000 µM

Nc1ncnc2c1ncn2C1C=CCO1 (stereo not drawn)
Cytotoxicity [24]: 460 | Cytotoxicity [25]: 400 | Cytotoxicity [26]: 500 | Cytotoxicity [14]: 520 | IC50 [1]: > 500 µM | Cytotoxicity [15]: 320

Nc1ncnc2c1ncn2C/C=C/CO
IC50 [1]: 125 µM

Nc1nc(O)c2ncn(C/C=C/CO)c2n1
IC50 [1]: 200 µM

NC1=NC(N)c2c(ncn2C=C=CCO)N1 (stereo not drawn)
Cytotoxicity [17]: 200 | Cytotoxicity [11]: 180 | EC50 [6]: 118 µM | Cytotoxicity [14]: 150 | Cytotoxicity [4]: 40 | IC50 [1]: 60 µM | IC50 [7]: 255 µM | EC50 [8]: 118 µM | SI [9]: 2.2 | SI [10]: 2.2

Nc1ncnc2c1ncn2C/C=C/CCl
Cytotoxicity [11]: 600 | Cytotoxicity [3]: 630 | Cytotoxicity [4]: 400 | IC50 [1]: 45 µM

Cc1cn(C=C=CCO)c(=O)nc1N
Cytotoxicity [17]: 500 | Cytotoxicity [11]: 520 | Cytotoxicity [26]: 550 | Cytotoxicity [14]: 500 | IC50 [1]: 620 µM

Nc1ccn(CC#CCO)c(=O)n1
IC50 [1]: > 550 µM

Nc1ccn(C=C=CCO)c(=O)n1
EC50 [6]: 8.1 µM | Precursor inhibition [18]: 75% | Precursor inhibition [19]: 67% | Precursor inhibition [20]: 51% | IC50 [1]: 560 µM | Precursor inhibition [21]: 91% | Precursor inhibition [22]: 89% | Precursor inhibition [23]: 75% | IC50 [7]: 489 µM | EC50 [8]: 11.5 µM | SI [9]: 60.4 | SI [10]: 42.5

O=c1[nH]c(=O)n2c3c1ncn3CC=CC2
IC50 [1]: > 1000 µM
